Here are results for five compounds from ChEMBL document CHEMBL2321660, “Synthesis, characterization, and photoinduced antibacterial activity of porphyrin-type photosensitizers conjugated to the antimicrobial peptide apidaecin 1b” (J Med Chem, 2013).

Series [1] deals with Staphylococcus aureus. In words: Antibacterial activity against methicillin-resistant Staphylococcus aureus ATCC BAA-44 assessed as cell death at 0.5 uM incubated for 15 to 120 mins in dark followed by blue light illumination post compound washout. It is filed as functional, organism-based. The procedure, abridged: (§1)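 Overnight BHI-grown stationary-phase bacteria in PBS pH 7.3 at ~2 × 10⁷ cells/mL, dark-incubated with PS at rt. Then centrifuged at 10000g for 5 min and washed three times in PBS before blue light (390−460 nm, 15.2 mW/cm², 13.5 J/cm²). Survival measured as cfu from serial dilutions plated in duplicate on BHI agar.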

For series [2], the system named is Escherichia coli. Kind of series: Antibacterial activity against Escherichia coli ATCC 25922 assessed as cell death at 10 uM incubated for 15 to 120 mins in dark followed by blue light illumination post compound washout. The format is functional, organism-based. The procedure, abridged: (§2)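 Dark incubation with PS at rt, then illumination either directly or after three PBS washes (10000g, 5 min). Survival by 10-fold serial dilution, duplicate plating on BHI agar, overnight colony count at 37 °C; dark, light-only and peptide-only controls.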

In series [3] the test system is Escherichia coli. In words: Antibacterial activity against Escherichia coli ATCC 25922 assessed as cell death at 1.5 to 15 uM incubated for 60 mins in dark followed by blue light illumination post compound washout. It is filed as functional, organism-based. The procedure, abridged: as §2
In series [4] the test system is Escherichia coli. Kind of series: Antibacterial activity against Escherichia coli ATCC 25922 assessed as cell death at 10 uM incubated for 15 to 120 mins in dark followed by blue light illumination. It is filed as functional, organism-based. The procedure, abridged: as §2
For series [5], the system named is Staphylococcus aureus. Kind of series: Drug uptake in methicillin-resistant Staphylococcus aureus ATCC BAA-44 at 1.5 uM incubated for 60 mins in dark followed by flow cytometry. It is filed as ADME, organism-based. The following applies: in vivo, 1 h. The procedure, abridged: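 Cells treated as for photoinactivation: 60 min dark incubation with PS, unwashed or after three PBS washings. Analysed by flow cytometry for cell-associated red fluorescence instead of being illuminated.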
In general terms: In flow cytometry, cells or beads pass a laser one at a time.

Series [6] has as its system Escherichia coli. In words: Antibacterial activity against Escherichia coli ATCC 25922 assessed as cell death at 10 uM incubated for 60 mins in dark followed by blue light illumination post compound washout. It is filed as functional, organism-based. The procedure, abridged:
as §2

Series [7] concerns Escherichia coli. In words: Antibacterial activity against Escherichia coli ATCC 25922 assessed as cell death at 15 uM incubated for 60 mins in dark followed by blue light illumination relative to control. It is filed as functional. The procedure, abridged: (§3)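 Stationary-phase bacteria grown overnight in BHI at 37 °C, washed twice and resuspended in PBS pH 7.3 at ~2 × 10⁷ cells/mL. Dark incubation with PS at rt, unbound PS left in. Blue light (390−460 nm) at 15.2 mW/cm², 13.5 J/cm². Survivors counted as cfu from serial 10-fold dilutions plated in duplicate on BHI agar, 37 °C overnight. Dark, light-only and untreated controls.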

For series [8], the system named is Staphylococcus aureus. Kind of series: Antibacterial activity against methicillin-resistant Staphylococcus aureus ATCC BAA-44 assessed as log reduction in cell survival at 0.5 uM incubated for 60 mins in dark followed by blue light illumination. The format is functional. The procedure, abridged: as §3
Series [9] concerns Escherichia coli. Kind of series: Drug uptake in Escherichia coli ATCC 25922 at 5 uM incubated for 60 mins in dark followed by flow cytometry. It is filed as ADME, organism-based. The following applies: in vivo, 1 h. The procedure, abridged:
(§4)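 Bacterial suspensions treated as for photoinactivation (5 μM, 60 min dark incubation at rt, either unwashed or washed three times with PBS) and then analysed for cell-associated red fluorescence by flow cytometry instead of being illuminated.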

Series [10] deals with Staphylococcus aureus. Kind of series: Antibacterial activity against methicillin-resistant Staphylococcus aureus ATCC BAA-44 assessed as cell death at 0.5 uM incubated for 15 to 120 mins in dark followed by blue light illumination. It is filed as functional, organism-based. The procedure, abridged:
as §3

Series [11] deals with Staphylococcus aureus. In words: Antibacterial activity against methicillin-resistant Staphylococcus aureus ATCC BAA-44 assessed as cell death at 0.5 uM incubated for 60 mins in dark followed by blue light illumination post compound washout. It is filed as functional, organism-based. The procedure, abridged:
as §1

The subject of series [12] is Escherichia coli. In words: Antibacterial activity against Escherichia coli ATCC 25922 assessed as cell death after 60 mins in dark followed by blue light illumination. The format is functional, organism-based. The procedure, abridged:
as §2

In series [13] the test system is Staphylococcus aureus. Kind of series: Antibacterial activity against methicillin-resistant Staphylococcus aureus ATCC BAA-44 assessed as cell death at 10 uM incubated for 15 to 120 mins in dark followed by red light illumination. It is filed as functional, organism-based. The procedure, abridged:
(§5)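 Cells incubated with PS in the dark at rt in PBS pH 7.3 (~2 × 10⁷ cells/mL), unbound PS not removed. Red light (600−750 nm) delivered from above at 40 mW/cm², total 36 J/cm². Viability read as cfu after 10-fold serial dilution, duplicate plating on BHI agar, overnight at 37 °C.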

Series [14] concerns Staphylococcus aureus. In words: Antibacterial activity against methicillin-resistant Staphylococcus aureus ATCC BAA-44 assessed as cell death at 1.5 to 15 uM incubated for 60 mins in dark followed by red light illumination. The format is functional, organism-based. The procedure, abridged:
as §5

The subject of series [15] is Escherichia coli. Kind of series: Antibacterial activity against Escherichia coli ATCC 25922 assessed as cell death after 60 mins in dark followed by red light illumination. It is filed as functional, organism-based. The procedure, abridged:
as §2

Series [16] deals with Staphylococcus aureus. In words: Antibacterial activity against methicillin-resistant Staphylococcus aureus ATCC BAA-44 assessed as cell death at 10 uM incubated for 15 to 120 mins in dark followed by red light illumination post compound washout. The format is functional, organism-based. The procedure, abridged:
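After dark incubation with PS in PBS at rt, cells pelleted at 10000g for 5 min and washed three times with PBS. Red light (600−750 nm, 40 mW/cm², 36 J/cm²). Surviving cfu counted on BHI agar plated in duplicate.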

Series [17] has as its system Staphylococcus aureus. Kind of series: Antibacterial activity against methicillin-resistant Staphylococcus aureus ATCC BAA-44 assessed as cell death at 50 to 500 nM incubated for 60 mins in dark followed by blue light illumination. The format is functional, organism-based. The procedure, abridged: as §3
For series [18], the system named is Escherichia coli. In words: Antibacterial activity against Escherichia coli ATCC 25922 assessed as cell death at 5 to 10 uM incubated for 60 mins in dark followed by blue light illumination. The format is functional, organism-based. The procedure, abridged: as §3
In series [19] the test system is Escherichia coli. Kind of series: Antibacterial activity against Escherichia coli ATCC 25922 assessed as log reduction at 10 uM incubated for 60 mins in dark followed by blue light illumination post compound washout relative to control. The format is functional, organism-based. The procedure, abridged: as §1
Series [20] concerns Escherichia coli. Kind of series: Antibacterial activity against Escherichia coli ATCC 25922 assessed as cell death at 5 uM incubated for 15 to 120 mins in dark followed by blue light illumination post compound washout. The format is functional, organism-based. The procedure, abridged:
as §1

Series [21] relates to Staphylococcus aureus. Kind of series: Antibacterial activity against methicillin-resistant Staphylococcus aureus ATCC BAA-44 assessed as cell death at 0.5 uM incubated for 60 mins in dark followed by blue light illumination. It is filed as functional, organism-based. The procedure, abridged: as §3
The test system of series [22] is Escherichia coli. Kind of series: Antibacterial activity against Escherichia coli ATCC 25922 assessed as cell death at 5 uM incubated for 15 to 120 mins in dark followed by blue light illumination. The format is functional, organism-based. The procedure, abridged:
as §3

The test system of series [23] is Staphylococcus aureus. Kind of series: Antibacterial activity against methicillin-resistant Staphylococcus aureus ATCC BAA-44 assessed as cell death at 50 to 500 nM incubated for 60 mins in dark followed by blue light illumination post compound washout. The format is functional, organism-based. The procedure, abridged:
as §1

For series [24], the system named is Staphylococcus aureus. Kind of series: Antibacterial activity against methicillin-resistant Staphylococcus aureus ATCC BAA-44 assessed as cell death at 10 nM incubated for 15 to 120 mins in dark followed by blue light illumination. It is filed as functional, organism-based. The procedure, abridged: as §3
Series [25] deals with Staphylococcus aureus. Kind of series: Antibacterial activity against methicillin-resistant Staphylococcus aureus ATCC BAA-44 assessed as cell death at 10 nM incubated for 15 to 120 mins in dark followed by blue light illumination post compound washout. The format is functional, organism-based. The procedure, abridged:
as §1

The subject of series [26] is Escherichia coli. Kind of series: Drug uptake in Escherichia coli ATCC 25922 at 5 uM incubated for 60 mins in dark followed by flow cytometry post compound washout. It is filed as ADME, organism-based. The following applies: in vivo, 1 h. The procedure, abridged:
as §4

Activity calls are given as the source filed them. The rule behind the calls is not given here. Residues, ends and D or L forms follow the SMILES beside them. *: point of attachment. Benzoyl(4-TriPhPorphyrinyl) = O=C(c1ccc(-c2c3nc(c(-c4ccccc4)c4ccc([nH]4)c(-c4ccccc4)c4nc(c(-c5ccccc5)c5ccc2[nH]5)C=C4)C=C3)cc1)*

As for `CC[C@H](C)[C@H](NC(=O)[C@H](Cc1ccc(O)cc1)NC(=O)[C@@H](NC(=O)[C@@H]1CCCN1C(=O)[C@H](CCCNC(=N)N)NC(=O)[C@H](CC(N)=O)NC(=O)[C@H](CC(N)=O)NC(=O)CNC(=O)c1ccc(-c2c3nc(c(-c4ccccc4)c4ccc([nH]4)c(-c4ccccc4)c4nc(c(-c5ccccc5)c5ccc2[nH]5)C=C4)C=C3)cc1)C(C)C)C(=O)N1CCC[C@H]1C(=O)N[C@@H](CCC(N)=O)C(=O)N1CCC[C@H]1C(=O)N[C@@H](CCCNC(=N)N)C(=O)N1CCC[C@H]1C(=O)N1CCC[C@H]1C(=O)N[C@@H](Cc1cnc[nH]1)C(=O)N1CCC[C@H]1C(=O)N[C@@H](CCCNC(=N)N)C(=O)N[C@@H](CC(C)C)C(=O)O` ({Benzoyl(4-TriPhPorphyrinyl)}-GNNRPVYIPQPRPPHPRL-OH), the outcome with Staphylococcus aureus [1], in the series with Escherichia coli [2], with Escherichia coli [3], in the series on Escherichia coli [4], in the series with Escherichia coli [6] and in the series on Staphylococcus aureus [10] was Active. Besides, the outcome in the series with Staphylococcus aureus [11] was Active. Also, the Drug uptake result in the series with Staphylococcus aureus [5] and in the series with Escherichia coli [9] was “Active” each time. In addition, the “fold change (FC)” value in the series on Escherichia coli [7] was determined as 4. In addition, in the series on Staphylococcus aureus [8], the FC is 3. Also, in the series on Escherichia coli [12], the Activity entry is “Dose-dependent effect”.

Take `COC(=O)CCCC(=O)Nc1cc2[nH]c(cc2-c2ccccc2)c2nc(ccc3[nH]c(cc3-c3ccccc3)c3nc1C(c1ccccc1)=C3)C(c1ccccc1)=C2`: the outcome in the series with Staphylococcus aureus [13], in the series with Staphylococcus aureus [14] and in the series on Staphylococcus aureus [16] was Active. Moreover, the outcome with Escherichia coli [15] was inactive.

For `C[n+]1ccc(-c2c3nc(c(-c4cc[n+](C)cc4)c4ccc([nH]4)c(-c4ccc(C(=O)O)cc4)c4ccc([nH]4)c(-c4cc[n+](C)cc4)c4nc2C=C4)C=C3)cc1`, the outcome in the series on Staphylococcus aureus [1], in the series on Escherichia coli [3], with Staphylococcus aureus [17], in the series on Escherichia coli [18], in the series with Escherichia coli [20] and in the series on Staphylococcus aureus [21] was Active. Also, the result with Staphylococcus aureus [10] and with Escherichia coli [22] was Active. Further, the Drug uptake entry in the series on Staphylococcus aureus [5] and in the series with Escherichia coli [9] was “Not Active” throughout. Moreover, the result in the series with Escherichia coli [19] and in the series on Staphylococcus aureus [23] was inactive. In addition, in the series on Escherichia coli [12], the Activity result was “Dose-dependent effect”.

Consider `O=C(O)c1ccc(-c2c3nc(c(-c4ccccc4)c4ccc([nH]4)c(-c4ccccc4)c4nc(c(-c5ccccc5)c5ccc2[nH]5)C=C4)C=C3)cc1`, for which the result in the series with Staphylococcus aureus [24], in the series with Staphylococcus aureus [17], in the series with Staphylococcus aureus [25], in the series on Staphylococcus aureus [21] and in the series on Staphylococcus aureus [23] was Active. Besides, the Drug uptake entry in the series on Staphylococcus aureus [5] is “Active”; in the series with Escherichia coli [9], “Not Active”; with Escherichia coli [26], “Not Active”. Further, the result in the series on Escherichia coli [12] was inactive.

In the case of `CC(C)C[C@H](NC(=O)[C@H](CCCNC(=N)N)NC(=O)[C@@H]1CCCN1C(=O)[C@H](Cc1cnc[nH]1)NC(=O)[C@@H]1CCCN1C(=O)[C@@H]1CCCN1C(=O)[C@H](CCCNC(=N)N)NC(=O)[C@@H]1CCCN1C(=O)CNC(=O)c1ccc(-c2c3nc(c(-c4ccccc4)c4ccc([nH]4)c(-c4ccccc4)c4nc(c(-c5ccccc5)c5ccc2[nH]5)C=C4)C=C3)cc1)C(=O)O` ({Benzoyl(4-TriPhPorphyrinyl)}-GPRPPHPRL-OH), the outcome in the series with Staphylococcus aureus [1], with Escherichia coli [2], in the series with Escherichia coli [3], with Escherichia coli [4], in the series on Staphylococcus aureus [10] and in the series on Staphylococcus aureus [11] was Active. In addition, the Drug uptake entry in the series with Staphylococcus aureus [5] and in the series on Escherichia coli [9] was “Active” throughout. The “fold change (FC)” value in the series with Escherichia coli [7] is 4. In addition, in the series with Staphylococcus aureus [8], the FC is reported as 3. Besides, the Activity entry in the series with Escherichia coli [12] is “Dose-dependent effect”.
